This is an account of results in BindingDB's records for PubMed 35512565 (Baylor College of Medicine, 2022).

For this assay, the target named is Histone acetyltransferase p300 (Homo sapiens, UniProt Q09472). Briefly: Inhibition of human p300 HAT domain (1195 to 1673 residues) using histone H3 peptide and acetyl-coA as substrates preincubated for 10 mins followed by substrate addition and measured after 30 mins by beckman scintillation counting analysis. A digest of the protocol: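 Recombinant human p300 HAT domain (10 nM) was preincubated with a dilution series of inhibitor for 10 min at 25 °C in 50 mM phosphate buffer, pH 7.0, with 0.01% Brij-35. The reaction was started with histone H3(1-21) peptide (20 μM) and Ac-CoA (1 μM ³H-Ac-CoA plus 19 μM unlabelled) and run 30 min at 25 °C. It was stopped with formic acid, spotted on P81 paper, washed 3× with 50 mM NaHCO₃, and counted by scintillation. IC50 came from a sigmoidal fit, mean of ≥3 experiments.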

SMILES strings stand for the structures.

Histone acetyltransferase p300, sequence (Q09472 whole entry, the tested form may be a part): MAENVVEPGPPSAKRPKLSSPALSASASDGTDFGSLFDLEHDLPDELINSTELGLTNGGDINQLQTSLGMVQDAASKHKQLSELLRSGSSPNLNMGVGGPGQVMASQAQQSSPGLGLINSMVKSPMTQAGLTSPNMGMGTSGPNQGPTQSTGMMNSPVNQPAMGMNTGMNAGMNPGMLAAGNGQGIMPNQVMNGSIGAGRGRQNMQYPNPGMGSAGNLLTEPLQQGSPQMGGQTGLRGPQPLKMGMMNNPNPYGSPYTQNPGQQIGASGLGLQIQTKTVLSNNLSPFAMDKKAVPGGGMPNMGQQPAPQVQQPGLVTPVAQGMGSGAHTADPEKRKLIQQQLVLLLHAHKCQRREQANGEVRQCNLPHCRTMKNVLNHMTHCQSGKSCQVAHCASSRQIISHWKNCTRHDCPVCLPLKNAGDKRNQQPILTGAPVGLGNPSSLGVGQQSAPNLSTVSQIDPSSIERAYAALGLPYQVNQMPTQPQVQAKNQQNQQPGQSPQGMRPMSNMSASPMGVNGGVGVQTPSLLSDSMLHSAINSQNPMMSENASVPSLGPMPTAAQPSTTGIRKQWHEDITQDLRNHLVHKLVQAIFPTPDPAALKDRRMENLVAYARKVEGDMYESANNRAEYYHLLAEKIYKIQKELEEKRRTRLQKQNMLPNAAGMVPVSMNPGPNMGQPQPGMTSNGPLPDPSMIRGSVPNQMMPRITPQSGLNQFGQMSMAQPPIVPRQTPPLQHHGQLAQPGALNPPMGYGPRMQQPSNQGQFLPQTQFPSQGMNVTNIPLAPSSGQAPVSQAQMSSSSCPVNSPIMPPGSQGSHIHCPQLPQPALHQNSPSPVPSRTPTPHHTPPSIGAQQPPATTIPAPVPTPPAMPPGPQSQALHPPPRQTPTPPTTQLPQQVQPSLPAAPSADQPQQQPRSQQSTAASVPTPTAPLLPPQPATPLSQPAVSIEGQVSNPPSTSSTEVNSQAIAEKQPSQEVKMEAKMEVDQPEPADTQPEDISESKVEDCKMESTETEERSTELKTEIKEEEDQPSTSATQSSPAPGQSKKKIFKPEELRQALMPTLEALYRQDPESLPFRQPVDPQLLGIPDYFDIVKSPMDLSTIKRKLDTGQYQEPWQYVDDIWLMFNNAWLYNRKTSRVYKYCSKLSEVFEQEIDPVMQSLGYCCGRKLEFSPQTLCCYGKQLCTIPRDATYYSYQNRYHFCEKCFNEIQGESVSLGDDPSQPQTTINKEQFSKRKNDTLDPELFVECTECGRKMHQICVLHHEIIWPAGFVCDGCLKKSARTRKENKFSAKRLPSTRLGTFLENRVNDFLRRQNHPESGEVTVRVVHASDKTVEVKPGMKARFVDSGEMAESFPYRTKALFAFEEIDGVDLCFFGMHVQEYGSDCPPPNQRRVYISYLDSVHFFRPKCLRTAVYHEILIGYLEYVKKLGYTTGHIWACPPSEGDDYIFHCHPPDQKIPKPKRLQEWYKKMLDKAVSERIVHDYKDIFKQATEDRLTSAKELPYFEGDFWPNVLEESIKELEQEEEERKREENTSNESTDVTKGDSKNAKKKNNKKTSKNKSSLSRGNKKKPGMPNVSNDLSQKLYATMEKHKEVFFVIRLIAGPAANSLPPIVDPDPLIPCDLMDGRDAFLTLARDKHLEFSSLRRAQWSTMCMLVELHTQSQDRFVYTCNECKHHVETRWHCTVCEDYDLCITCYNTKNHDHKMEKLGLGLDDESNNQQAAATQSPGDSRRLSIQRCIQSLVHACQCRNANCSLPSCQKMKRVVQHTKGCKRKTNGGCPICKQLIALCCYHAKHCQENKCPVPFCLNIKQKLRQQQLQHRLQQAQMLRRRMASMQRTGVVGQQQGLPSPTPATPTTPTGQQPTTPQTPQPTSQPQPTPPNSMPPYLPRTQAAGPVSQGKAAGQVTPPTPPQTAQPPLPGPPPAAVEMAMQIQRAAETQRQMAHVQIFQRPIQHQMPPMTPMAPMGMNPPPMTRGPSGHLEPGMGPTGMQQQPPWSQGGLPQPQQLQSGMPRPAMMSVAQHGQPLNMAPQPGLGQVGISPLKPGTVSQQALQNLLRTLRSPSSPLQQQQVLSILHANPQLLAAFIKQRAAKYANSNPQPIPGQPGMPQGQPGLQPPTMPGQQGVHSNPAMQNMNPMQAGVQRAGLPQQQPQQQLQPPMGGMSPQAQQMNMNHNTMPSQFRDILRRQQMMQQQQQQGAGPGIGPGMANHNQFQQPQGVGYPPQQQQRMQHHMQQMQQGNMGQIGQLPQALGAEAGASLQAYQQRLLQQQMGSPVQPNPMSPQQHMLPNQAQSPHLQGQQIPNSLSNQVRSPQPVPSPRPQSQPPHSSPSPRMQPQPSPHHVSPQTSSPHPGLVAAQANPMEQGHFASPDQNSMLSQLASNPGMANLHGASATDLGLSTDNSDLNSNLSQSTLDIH

One may read the IC50 as the point on the concentration scale where inhibition reaches its midpoint. A higher IC50 goes with a need for much substance. On to `Brc1ccc(-c2ncc(OCC3CCNCC3)nc2-c2ccc(Br)c(Br)c2)cc1Br`, for which half-maximal inhibition (IC50) was put at 10 µM.
